Positions count from the first letter of the chain named. Blank lines part the entries; values can stand above or below the compound they belong to.
Experiments:
[1] = system: MDA-MB-231 cells; assay: MTT assay, cell proliferation; format: cell-based, human; details: for inhibition of cell proliferation: MDA-MB-231, 25 to 50 μM, 24 h, MTT, Fig. 4; for cell growth inhibition compared to non-acetylated precursors 5 and 7: MDA-MB-231, Fig. 4
How it was run: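 MDA-MB-231 cells were grown in RPMI 1640 with 10% FBS and penicillin/streptomycin at 37°C, 5% CO2. Triplicate wells were treated with test compound (25 or 50 μM) for 24 h. The medium was aspirated, then MTT (1 mg/ml) was added for 3 h at 37°C. The formazan was dissolved in DMSO and absorbance read at 540 nm.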

[2] = system: proteasome in MDA-MB-231 cells; assay: Accumulation of ubiquitinated proteins, Western blotting; format: cell-based, human; details: MDA-MB-231, 50 μM, 22 hours, compared with compound 6 and Pro-EGCG (4), Fig. 6
How it was run: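 MDA-MB-231 cells (ATCC; RPMI 1640 with 10% FBS, penicillin/streptomycin; 37°C, 5% CO2) exposed to 50 μM test compound for 22 h. Extracted proteins were analysed by Western blot with antibodies against ubiquitinated proteins, with actin as loading reference.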

[3] = molecular target: T1, purified rabbit 20S proteasome (Oryctolagus cuniculus, UniProt G1T4Q9); assay: Inhibition of purified 20S proteasome chymotrypsin-like activity; format: biochemical; details: for proteasome inhibition: even at 50 μM, Fig. 2A
T1 sequence (G1T4Q9 60-263): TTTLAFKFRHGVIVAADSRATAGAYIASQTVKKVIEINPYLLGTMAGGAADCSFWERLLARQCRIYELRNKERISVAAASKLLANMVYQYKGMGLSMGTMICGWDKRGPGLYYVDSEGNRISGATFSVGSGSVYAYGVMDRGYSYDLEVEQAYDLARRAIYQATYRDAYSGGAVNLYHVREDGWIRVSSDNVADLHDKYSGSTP
How it was run: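 Purified rabbit 20S proteasome (35 ng) incubated with 20 μM Suc-LLVY-AMC in 20 mM Tris–HCl pH 7.5, with test compound at various concentrations or solvent, for 2 h at 37°C. Chymotrypsin-like activity was read as fluorogenic substrate hydrolysis at 355 nm excitation and 460 nm emission.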

[4] = system: proteasome chymotrypsin-like activity; details: cited from earlier work
[5] = system: cancer cell lines; details: a number of cancer cell lines; cited from earlier work
[6] = molecular target: T2, 26S proteasome in MDA-MB-231 cell extract (Homo sapiens, UniProt P28074); assay: Proteasomal chymotrypsin-like activity in MDA-MB-231 cell extract; format: biochemical; details: for inhibition of proteasomal activity: MDA-MB-231 cell lysate with high COMT activity, 1-10 μM, 2 h, Fig. 3A; for change of proteasome inhibitory activity with COMT inhibitor DNC: lysate pre-treated with 10 μM DNC for 20 minutes, Fig. 3B
T2 sequence (P28074 60-263): T1 sequence (G1T4Q9 60-263) with D197E
How it was run: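 MDA-MB-231 cell extract (5.7 μg; lysate with high COMT activity) incubated with 20 μM Suc-LLVY-AMC in 20 mM Tris–HCl pH 7.5 with test compound at various concentrations or solvent, 2 h, 37°C. Chymotrypsin-like activity was measured by fluorescence at 355/460 nm. In the COMT-blocked arm, the extract was pre-treated 20 min with 10 μM 3,5-dinitrocatechol, then co-incubated with test compound for 2 h.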

Structure (SMILES): CC(=O)Oc1cc(OC(C)=O)cc(C(=O)O[C@H]2Cc3ccccc3C[C@H]2OC(=O)c2cc(OC(C)=O)cc(OC(C)=O)c2)c1 [compound 8]
inhibition of cell proliferation [1]: 70-79% | cell growth inhibition compared to non-acetylated precursors 5 and 7 [1]: more potent | accumulation of ubiquitinated proteins [2]: higher levels of ubiquitinated proteins

Structure (SMILES): CC(=O)Oc1cc(C(=O)O[C@H]2Cc3ccccc3C[C@H]2OC(=O)c2cc(OC(C)=O)c(OC(C)=O)c(OC(C)=O)c2)cc(OC(C)=O)c1OC(C)=O [compound 6]
inhibition of cell proliferation [1]: about 50% | cell growth inhibition compared to non-acetylated precursors 5 and 7 [1]: more potent

Structure (SMILES): CC(=O)Oc1cc(OC(C)=O)c2c(c1)O[C@H](c1cc(OC(C)=O)c(OC(C)=O)c(OC(C)=O)c1)[C@H](OC(=O)c1cc(OC(C)=O)c(OC(C)=O)c(OC(C)=O)c1)C2 [compound 4, peracetate of (-)-EGCG]
inhibition of cell proliferation [1]: 0 to 32% | activity as a proteasome inhibitor [4]: not active | growth inhibitory activity relative to EGCG [5]: enhanced growth inhibitory activity

Structure (SMILES): O=C(O[C@@H]1Cc2c(O)cc(O)cc2O[C@@H]1c1cc(O)c(O)c(O)c1)c1cc(O)c(O)c(O)c1 [EGCG, (-)-Epigallocatechin-3-gallate, reference compound]
inhibition of proteasomal chymotryptic activity ([3]; Fig. 2): potently inhibited | change of proteasome inhibitory activity with COMT inhibitor DNC [6]: improved | IC50 ([4]; read-out: IC50, chymotrypsin-like activity of the proteasome in vitro, in vitro): 86 to 194 nM

Next, values leading:

proteasome inhibition [3]: not active
Structure (SMILES): O=C(O[C@H]1Cc2ccccc2C[C@H]1O)c1cc(O)c(O)c(O)c1 [compound 16]

proteasome inhibition [3]: not active
Structure (SMILES): O=C(O[C@H]1Cc2ccccc2C[C@H]1O)c1cc(O)cc(O)c1 [compound 21]

inhibition of proteasomal activity [6]: 10-16% | change of proteasome inhibitory activity with COMT inhibitor DNC [6]: improved
Structure (SMILES): O=C(O[C@H]1Cc2ccccc2C[C@H]1OC(=O)c1cc(O)c(O)c(O)c1)c1cc(O)c(O)c(O)c1 [compound 5]

inhibition of proteasomal activity [6]: 18-51% | change of proteasome inhibitory activity with COMT inhibitor DNC [6]: only slightly increased
Structure (SMILES): O=C(O[C@H]1Cc2ccccc2C[C@H]1OC(=O)c1cc(O)cc(O)c1)c1cc(O)cc(O)c1 [compound 7]
